Our source for the cytotoxicity values is ChEMBL document CHEMBL4513216, “Probing the Open Global Health Chemical Diversity Library for Multistage-Active Starting Points for Next-Generation Antimalarials” (ACS Infect Dis, 2020).

This data set is described as follows: Toxicity liver stage against HepG2, at 10uM. The data set is classed as cell-based. Details: test concentration 10 uM, cell line HepG2-A16-CD81EGFP. As to conditions: human, HepG2-A16-CD81EGFP cells; read-out: INHIBITION
The gist of the method:
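Uninfected HepG2-A16-CD81EGFP cells, 3 × 10^3 per well, 1536-well, plated on prespotted compound at 10 μM final, parasite-free screening media added to match infected plates; puromycin 10 μM positive, DMSO 0.5% negative; run in parallel with 48 h PbLuc assay at 37 °C, 5% CO2; viability by CellTiter-Glo luminescence, normalized to controls.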
For the molecule `Cc1ncoc1C(=O)N1CCCC(C(=O)c2cccc(OC(C)C)c2)C1` (configuration not stated), the cytotoxicity at 10 µM was 8.84%.
Take `Fc1ccc2[nH]c([C@H]3CCN(C4CCOCC4)C3)nc2c1`: the cytotoxicity at 10 µM was determined as 1.9%.
Then `COc1ccc2c(c1)OC1(CCN(Cc3ccc(C)cc3)CC1)CC2=O`, with 7.6%; and `CC(=O)Nc1ccc(OCc2noc(C(=O)N3CCCC3)n2)cc1`, with -12.3%.
For `CC(C)CNC(=O)CNc1c(NCc2ccco2)c(=O)c1=O` the value was -0.817%.
For `Cc1cc(=O)n(CCNS(=O)(=O)c2ccccc2)cn1` the value was 3.33%; for `CN(C)CC1CSCCCN1S(=O)(=O)Cc1ccc(C(F)(F)F)cc1` (configuration not stated), -5.36%; for `O=C(CC1CCCC1)N1CCN(c2ccc(-n3cncn3)nn2)CC1`, -11.9%.
On to `CC1c2ncc(COCC3CCOCC3)n2CCN1C(=O)c1ccoc1` (configuration not stated), for which the cytotoxicity at 10 µM came out at 7.01%.
`CC(C)N1CCN(C)C2(CCN(C(=O)c3ccnnc3)CC2)C1=O`: the cytotoxicity at 10 µM was 8.64%.
For `O=C(COc1ccc2c(c1)OCO2)NCc1ccco1` the value was 3.22%; for `CCN(CC)CCNS(=O)(=O)c1cccc(CSC)c1`, -7.99%; for `Cc1nc(-c2ccnn2C)cc(C2CCCN(S(C)(=O)=O)C2)n1` (configuration not stated), -0.66%.
For the molecule `Cc1ncc(-c2ccccn2)c(CCNC(=O)C2CCCC2)n1`, the cytotoxicity at 10 µM amounted to 16.4%.
Consider `Nc1ncc(CN2CCC(O)(c3ccccc3F)CC2)cn1`, for which the cytotoxicity at 10 µM was 1%.
Then `Cc1cc2nccc(C3CCCN(C(=O)c4ccccc4F)C3)n2n1` (configuration not stated), with 13.6%; and `CCc1n[nH]c(C(=O)NCCn2nccc2C)c1C`, with -7.28%; and `CN(C)CCN(Cc1cccc(F)c1)C(=O)c1ccn(C)c(=O)c1`, with -3.92%.
Then `O=C(CCC(F)(F)F)NCC1CCCS1` (configuration not stated), with -1.58%.
For the molecule `Cc1cc(F)cc(S(=O)(=O)Nc2noc(C)n2)c1`, the cytotoxicity at 10 µM is 3.11%.
Then `O=C(Nc1cccnc1)N(Cc1ccccc1)C1CC1`, with 7.78%.
Then `Cc1noc(CCNC(=O)C2CSCN2C(=O)C2CCCC2)n1` (configuration not stated), with -45%; and `CN1CCCC(CNC(=O)CN(C)S(=O)(=O)c2cccnc2)C1` (configuration not stated), with 9.45%.
As to `Cc1nc(CN2CCN(S(=O)(=O)N3CCOCC3)CC2)oc1C`, the cytotoxicity at 10 µM was 0.373%.
For the molecule `O=C(NCC1(O)CCC1)NC(c1cc(F)ccc1F)C1CC1` (configuration not stated), the cytotoxicity at 10 µM is -4.81%.
As to `CN(CCCNC(=O)C1CCc2cn[nH]c2C1)c1ccc(F)cc1` (configuration not stated), the cytotoxicity at 10 µM came to 14.2%.
With `CCNc1cc2c(nn1)CCN(C(=O)C1COc3ccccc3O1)C2` (configuration not stated), the cytotoxicity at 10 µM was -6.34%.
`COC(C)Cc1nc(-c2cnn3c(C)cc(C)nc23)no1` (configuration not stated): the cytotoxicity at 10 µM is -8.11%.
For `CN(CCCNC(=O)NCc1ccncc1)CC(F)(F)F` the value was 1.85%.
Then `COCCC(=O)N(Cc1ccccn1)Cc1ccccc1C`, with 2.14%; and `CC(CS(C)(=O)=O)N(C(=O)CCc1ccc(Cl)s1)C1CC1` (configuration not stated), with 1.92%.
As to `Cc1nc(N2CCC(CC(=O)N3CCCC3)CC2)c2cnn(C)c2n1`, the cytotoxicity at 10 µM came to 0.866%.
For `CS(=O)(=O)c1ccc(NC(=O)CSc2ccc3c(c2)CCC3)cc1`, the cytotoxicity at 10 µM turned out to be 5.73%.
For the molecule `COCc1nc2n(n1)CCCC2Nc1nc(C)ns1` (configuration not stated), the cytotoxicity at 10 µM is -3.32%.
Then `CCc1nc(NS(=O)(=O)c2cc(C)ccc2Br)no1`, with 4.66%.
For `O=C(CN1CCCC1Cn1cccn1)NC1CCN(C2CC2)CC1` (configuration not stated) the value was 5.77%; for `CC(C)CN1CCN(C(=O)c2cccnc2-n2cncn2)CC1`, 1.53%.
For `CCOc1ccc(CNCc2ccc(C(=O)NC)cc2)cc1OCC` the value was -7.06%.
In the case of `Cc1noc(CS(=O)(=O)CC(=O)NC(C)c2ccccc2)n1` (configuration not stated), the cytotoxicity at 10 µM is 9.81%.
For the molecule `CS(=O)(=O)CCCSCc1cc(F)cc(Br)c1`, the cytotoxicity at 10 µM stood at 9.05%.
With `CNS(=O)(=O)c1ccc(CNC(=O)N(CC(C)C)C(C)C)cc1`, the cytotoxicity at 10 µM came to 4.5%.
Consider `CC(C)NC(=O)CNC(C)c1c(F)cccc1Cl` (configuration not stated), for which the cytotoxicity at 10 µM is 7.22%.
For `CN(C(=O)CCN1CCCC1=O)c1cc(C#N)c2ccccc2n1` the value was 3.33%; for `CN(C)c1cc2c(nn1)CCN(C(=O)c1cc3ccccc3[nH]c1=O)C2`, 3.99%; for `Fc1cc(CNc2nncs2)ccc1Cl`, -1.74%.
With `CC(C)c1nc(C2CCCN2CCS(C)(=O)=O)no1` (configuration not stated), the cytotoxicity at 10 µM came to 6.51%.
Turning to `OCc1ccc(N2CCN(c3ncccn3)CC2)c(F)c1`, the cytotoxicity at 10 µM is -23.8%.
Consider `CN1CCN(C(CNC(=O)CCn2cccn2)c2cccs2)CC1` (configuration not stated), for which the cytotoxicity at 10 µM came to 24.4%.
For `CN(C)C(=O)CN1CCO[C@H]2CN(Cc3ccoc3)C[C@H]21` the value was -108%; for `Cc1nnc([C@@]23CCO[C@@H]2CCN(Cc2ccc4c(c2)OCO4)C3)o1`, -102%; for `CN(C)C(=O)C1CCC2(CCN(C(=O)Nc3ccc(F)cc3)CC2)O1` (configuration not stated), -111%.
Regarding `Cc1nc(NCC2CC2)nc2c1COCC21CCN(C)C1` (configuration not stated), the cytotoxicity at 10 µM is -0.722%.
For `Cc1noc(C)c1C1CCCN1CCC(=O)N1CCc2ccccc2C1` (configuration not stated) the value was 2.39%.
Take `O=C(c1ccnc(CC2COc3ccccc3C2)c1)N1CCCC1` (configuration not stated): the cytotoxicity at 10 µM came to 1.7%.
For `O=C(CN1CCCCC1)NCc1cccnc1-n1cnc2ccccc21` the value was 0.522%.
For `Cc1cccc(OC2CN(C(=O)C3CC(=O)N(C4CC4)C3)C2)c1` (configuration not stated) the value was -0.503%; for `CCC[C@H]1CN(Cc2nccn2C)C[C@@H]1NC(=O)C1(COC)CCC1`, -3.7%.
For `Cc1nc(CNCc2cccc(OC34CCCN(CC3)C4)c2)n[nH]1` (configuration not stated) the value was -3.69%; for `Cn1ncc2c(N3CCCN4CCC[C@H]4C3)nc(C(C)(C)C)nc21`, -128%; for `COc1ccc(CN2CCC(CO)(Cc3ccc(Cl)cc3)CC2)c(O)c1`, -134%.
`Cc1sc2nc(CCN)nc(N3CCS(=O)(=O)CC3)c2c1C`: the cytotoxicity at 10 µM is -44.1%.
For the molecule `CC(NC(=O)c1cccc(CCC(C)(C)O)c1)c1nnc(N)s1` (configuration not stated), the cytotoxicity at 10 µM came out at 1.16%.
For the molecule `CN(C)C(C(=O)NC1(CO)CCCC1)c1ccc(F)cc1` (configuration not stated), the cytotoxicity at 10 µM was -48.2%.
For `COc1cccc(CC(=O)N2CCC(Cc3nnc(SC)n3C)CC2)c1` the value was -40.2%.
Take `Nc1nc2c(c(N3CCC(CCn4cccn4)CC3)n1)CCNCC2`: the cytotoxicity at 10 µM is -4.17%.
As for `CCn1c(-c2ccccc2)nn(CC(=O)NCCc2c[nH]cn2)c1=O`, the cytotoxicity at 10 µM was -2.99%.
For `O=C(CCN1CCNCC1)N1CCC2(CC1)c1ccccc1CC2O` (configuration not stated) the value was -9.43%.
As for `O=C1CC[C@H]2CN(Cc3cccc(F)c3)CC[C@H]2N1CCc1c[nH]cn1`, the cytotoxicity at 10 µM is -1.04%.
Then `O=C(c1ccco1)N1CCC(n2cc(-c3ccsc3)nn2)CC1`, with 1.41%; and `O=C(Nc1ccc(F)cc1)N1CCC2(CCC(=O)N(C3CC3)C2)CC1`, with 5.54%; and `O=C(NCc1nc(-c2ncccn2)no1)c1ccc(C2CCCO2)s1` (configuration not stated), with 0.774%.
As for `CNC(=O)c1ccc(C(=O)N2CCCC2c2c(C)nn(C)c2C)cn1` (configuration not stated), the cytotoxicity at 10 µM is -12.8%.
For `NC(=O)C1CN(C(=O)Nc2ccccc2OCC(F)(F)F)CCO1` (configuration not stated) the value was -7.75%; for `Cn1cnc(S(=O)(=O)NCCN2CCCCCC2)c1Cl`, -17.2%; for `CC(C)c1nc(C2CCCN(C(=O)CCn3cncn3)C2)no1` (configuration not stated), -21.1%.
For `c1ccc(-c2nc(CN3CCCC3Cn3cncn3)co2)cc1` (configuration not stated) the value was -1.99%.
Then `Cc1cc(C)n(CC2CCCCN2CC(=O)NC2CCOCC2)n1` (configuration not stated), with -9.01%; and `CC(C)c1nc(CN2CCCC(Cn3cncn3)C2)cs1` (configuration not stated), with -12.9%.
Consider `Cc1cc(NC(=O)NCc2cccnc2OC(C)C)no1`, for which the cytotoxicity at 10 µM was -11.5%.
`CCN(Cc1cccc2c1OCO2)C(=O)NCCOC`: the cytotoxicity at 10 µM came out at 1.45%.
For `O=S(=O)(CCCNC1CCc2ncnn2C1)c1ccccc1` (configuration not stated) the value was 2.53%.
For `CCc1n[nH]c(C2CN(C(=O)c3ccnc(C4CC4)n3)CCO2)n1` (configuration not stated) the value was 2.4%; for `CCn1cc(CN2CCCN(C(=O)c3ccc(C)o3)CC2)cn1`, -13.9%.
For `CCc1nnc2n1CCN(C(=O)COCCc1ccccc1)C2` the value was -8.28%.
As to `O=C([C@H]1COC[C@H]2CN(C3CCCCC3)C[C@H]21)N1CCOCC1`, the cytotoxicity at 10 µM was -110%.
For `Cc1cccc(CN2CCC[C@@H]3CN(C(=O)c4ccco4)C[C@@H]32)n1` the value was -3.49%.
For `Cc1ccc(N2CCC3(CC2)CC(OCC(C)C)C3)nn1` the value was -121%; for `CCOC1COC2(CCN(CC3CCOCC3)CC2)C1` (configuration not stated), -97.6%.
Then `CS(=O)(=O)CC(=O)N1C[C@H]2CCC[C@@]2(COCc2ccncc2)C1`, with -101%.
On to `Cc1nc(CN2CCC3(CC2)C(=O)N(C)CCN3C)cs1`, for which the cytotoxicity at 10 µM is 4.37%.
Take `CC(C)Cc1nc(-c2ccnc(N3CCNCC3)n2)no1`: the cytotoxicity at 10 µM was 2.04%.
Then `Cc1nc(CN2CCO[C@@H]3CC(COc4ccccn4)C[C@H]32)cs1` (some centres not stated), with 8.57%; and `COc1ccc(OCc2sc(C3(O)CCCNCC3)nc2C)cc1` (configuration not stated), with -3.66%; and `COCCN1CCCn2c(nc(CNC(=O)COC)cc2=O)C1`, with -106%.
`COc1nn(C)c2c1CCCN(C(=O)c1cccc(C)n1)C2`: the cytotoxicity at 10 µM is -97.3%.
Take `CCOC1CC2(CCN(C(=O)Cc3ccccn3)CC2)C1`: the cytotoxicity at 10 µM is -90.9%.
For `O=C(Cc1ccsc1)N1Cc2nc(CN3CCCCC3)oc2C1` the value was 7.19%.
